Measured values reported in PMC2765218 (Nature biotechnology, 2009).

Test system: mutant HTT
Format: cell-based, human
Conditions: GM04281 cells
Outline: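 GM04281 fibroblasts (heterozygous for mutant HTT) were grown in MEM with 10% heat-inactivated FBS and plated 2 days before treatment. PNA-peptide conjugate stocks were heated 65 °C for 5 min, then added in OptiMEM; medium was replaced after 24 h and cells were harvested about 4 days later. BCA-normalised lysates ran on 5% Tris-acetate SDS-PAGE (ice bath) to separate wild-type and mutant HTT. Anti-HTT immunoblot with β-actin loading control; densitometry gave % inhibition versus control from triplicate experiments. Dose-response fit: y=100(1−x^m/(n^m+x^m)).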

selectivity (wild-type IC50/mutant IC50), HTT: 5 fold
Substance: K-GGCGGCTGTTGCTGCTGCT-K8 [3J/HTT]
